In the library only some 2.2% were active in any assay of this set; here they are far more common.
FLuc inh counter = firefly luciferase enzyme inhibitors, primary screen, artefact control for luciferase-based inhibitor screens, biochemical, luminescence, ATPLite | Luciferin 4-monooxygenase (Photinus pyralis), P08659 | 10 min | inhibition, % at 10 µM | 200,000 tested, 1.5% active | AID 1006, 2008;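 active = inhibition above about 50% when tested at 10 µM, limit read from the data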
FLuc stim CS = FLuc activators, initial screening, artefact control for FLuc-dependent activation tests, biochemical, ATPlite luminescence; Luciferin 4-monooxygenase (Photinus pyralis), P08659; ATPlite luciferase biochemical, 10 min; 0 = ATP-free wells, 1 = DMSO control; activation factor at 10 µM; 200,000 tested, under 10 active; AID 1027, 2008;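 active = luciferase activation factor, scaled between plate controls, of at least 2 with compound at 10 µM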
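System: Luciferase/luciferin detection reagent, cell-free biochemical luciferase assay | Medium: PBS buffer for ATP | Dosing: Test compounds dosed from 2 mM stocks in 100% DMSO | Timing: 10 min at ambient temperature | Signal: Luminescence measurement of luciferase light output | Evaluation: Luciferase activation, seen as luminescence increase over controls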
Wee1 degr inh = Wee1 degradation inhibitors, primary screen, cell-based, HeLa, Wee1K328M-luciferase, luminescence; HeLa Luc-Wee1K328M stability; 100% = proteasome inhibitor MG132 effect; reporter increase, % at 5 µM; 220,000 tested, 1.2% active; AID 1321, 2008; Wee1-like protein kinase (Homo sapiens), P30291;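 active = activation above the mean of all tested compounds plus 3 SD, set per screening run, cut at about 8.8% in these data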;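 note: cells exposed to compound for 20 h before luminescence read; 0% = DMSO alone and 100% = MG132 at 30 µM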
PKD1 kinase inh = inhibitors of human PKD1 kinase, biochemical, fluorescence polarization; PKD1 kinase fluorescence polarization assay; 200,000 tested, 0.056% active; Serine/threonine-protein kinase D1 (Homo sapiens), Q15139; inhibition, % (concentration not given with the values); in the data active = inhibition above about 50%
PPC-1+TRAIL kill = compounds killing PPC-1 cancer cells with TRAIL present, primary screen, TRAIL potentiator project, ATPLite luminescence, uHTS | AID 1443, 2008 | cell killing (% activity), % at 4 µM or 5 µM | PPC-1 cells + TRAIL, ATPLite viability luminescence | 220,000 tested, 0.41% active;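 active = cell killing above 50% in the first pass at 4 µM, then a duplicate retest at 5 µM averaging 50% or more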;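 note: plate controls were cells with TRAIL plus DMSO for no effect and medium-only wells lacking cells for full effect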
C8 TRAIL sens = viability loss with TRAIL in NB7+C8 cells, primary screen, TRAIL sensitizer project, cell-based, ATPlite luminescence; 360,000 tested, 1% active; inhibition (viability loss, TRAIL sensitization), % at 10 µM;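 active = compounds causing at least 50% loss of cell viability in the single-dose screen, relative to plate controls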
* hit, by the source's call; · = not tested or not shown.

SMILES	FLuc inh counter	FLuc stim CS	Wee1 degr inh	PKD1 kinase inh	PPC-1+TRAIL kill	C8 TRAIL sens
Cc1ccc(Nc2nnc(SCC3CCCCO3)s2)cc1 (configuration not stated)	7	0.9	5	0	14	9
Cc1nnc(SCC(=O)NCc2ccc3c(c2)OCO3)s1	-5	1	9.5*	-5	7	-19
NC1=NC(=Nc2ccccc2)c2ccccc21	-1	1	1	-3	36	15
Cc1cc(C)c2c(N)c(C(=O)N/N=C/c3cccnc3)sc2n1	·	·	9.5*	·	-22	2
CCOC(=O)c1sc(NC(=O)c2ccc(C)s2)cc1C	62*	0.4	-1	8	38	48
O=[N+]([O-])c1ccccc1N/N=C/c1cccc(O)c1O	·	·	0	·	15	24
Cc1c(O)ccc(C(=O)COc2ccc(F)cc2)c1O	1	1	10*	-2	8	14
O=c1[nH]c2ccccc2nc1/C=C/c1ccc(F)cc1	68*	0.3	2	-2	17	53*
Cc1ccc(-n2ncc(Cl)c2C(=O)NCc2ccccc2)cc1	·	·	·	·	·	-13
CCc1ccc(NC(=O)Nc2cccs2)cc1	85*	0.2	6	-3	1	54*
CCN1/C(=C/c2cccc[n+]2C)Sc2ccc(OC)cc21	·	·	·	·	·	54*
COc1cccc(NC(=O)CSc2ncnc3c2oc2ccccc23)c1	-1	1	2	-5	11	23
CCn1ccc(C(=O)NC2=C(C#N)CCC2)n1	-3	1	9.7*	-10	-10	-3
CCn1c(O)c(/C=C2\C=NN=C2c2ccccc2)sc1=S	·	·	-3	·	28	30
O=c1ccc2ccccc2c2ccccc12	·	·	·	·	·	2
O=C(CCN1C(=O)c2ccccc2S1(=O)=O)Nc1ccc2c(c1)OCCO2	4	1	-3	-5	10	2
Cc1nn(-c2ccccn2)c2c1-c1nc(N3CCOCC3)ncc1CC2	-2	1	2	-7	18	10
Cn1c(=O)c2sccc2n2c(CCCC(=O)NCCc3ccccc3)nnc12	·	·	·	·	·	16
COc1cccc(-c2cc(C(=O)Nc3cccnc3)no2)c1	64*	0.4	1	-6	28	33
CC(C)(C)c1ccc(-c2noc(CCC(=O)Nc3cccnc3)n2)cc1	·	·	·	·	·	50*
CC(=O)c1ccc(Nc2cc(C)nc3c(C)cccc23)cc1	0	1	10*	-6	·	-9
CCOC(=O)N1CCN(C(=O)c2c[nH]c3ccc(S(=O)(=O)N(C)c4cccc(C)c4)cc3c2=O)CC1	·	·	·	·	·	-7
COc1ccc(CCN2C(=O)NC(NS(=O)(=O)c3ccc(NC(C)=O)cc3)(C(F)(F)F)C2=O)cc1OC (configuration not stated)	-3	1	0	-3	36	-1
N/C(=N\OC(=O)c1cccc(Br)c1)c1ccccc1	90*	0.1	0	8	7	89*
S=C(N/N=C/c1ccc2ncccc2c1)Nc1ccccc1	55*	0.5	4	8	9	2
SMILES	FLuc inh counter	FLuc stim CS	Wee1 degr inh	PKD1 kinase inh	PPC-1+TRAIL kill	C8 TRAIL sens
CCOc1ccc(C(=O)COC(=O)CC)cc1	56*	0.4	6	-6	10	10
O=C(Nc1cccnc1)c1cc(-c2ccccc2)on1	65*	0.3	-1	-1	17	8
CCc1ccc(C2NC(=S)NC3=C2C(=O)N(c2ccccc2OC)C(c2ccc(CC)cc2)N3)cc1 (configuration not stated)	-6	1.1	0	-2	30	7
N/C(=N\OC(=O)c1ccco1)c1cccc(Br)c1	56*	0.4	8	-1	-3	0
COc1ccc(-c2nnc(-c3ccc(N(C)C)cc3)o2)cc1	12	0.9	4	-2	21	2
CCCCNC(=O)C1c2ccccc2OCC(=O)N1CC(F)(F)F (configuration not stated)	·	·	·	·	·	-4
O=C(/C=C/c1ccc(F)cc1)Nc1nc2ccccc2[nH]1	22	0.8	10*	0	8	·
COc1ccc2[nH]c3c4c(ccc3c2c1)C(=O)C=CC4=O	·	·	14*	·	18	41
COC(=O)CSc1nnc(NC(=O)c2ccc3c(c2)OCO3)s1	·	·	·	·	·	77*
COc1cc(CNc2ccc3[nH]c(=O)[nH]c3c2)ccc1OCc1ccc(Cl)cc1	·	·	·	·	·	19
Nc1ccccc1C(=O)N=Nc1[nH]c(N)c2ccccc12	79*	0.2	-4	5	42	51*
C(#Cc1ccccc1)C[N+]1(CC#Cc2ccccc2)CCCCC1	-3	1	-4	0	23	32
CCOc1ccc(-c2nnc(N)s2)cc1	58*	0.4	-2	-4	33	25
O=C(CSc1nnc(Cc2ccccc2)o1)c1ccccc1	-4	1	1	-4	·	1
CC(/C=N/NC(=O)c1c(Br)cnn1C)=C\c1ccccc1	16	0.8	1	-5	15	3
CCCCCc1cc(=O)oc2c(C(CCN3CCCC3)c3cc(OC)c(OC)c(OC)c3)c(OC)cc(OC)c12 (configuration not stated)	·	·	·	·	11	53*
O=C(Cc1ccccc1)NCC(=O)OCC(=O)c1ccc(Cl)cc1	·	·	·	·	·	-16
O=C(N/N=C/c1ccc(Br)s1)c1ccc([N+](=O)[O-])cc1	-2	1	9.0*	-1	28	16
CN(C)c1ccc(C(=O)Nc2cccc(S(=O)(=O)NC3=NCCCCC3)c2)cc1	·	·	·	·	·	27
O=C(Cn1c(CO)nc2ccccc21)NC1CCCCCC1	-5	1	1	-5	12	-6

Screening data deposited in PubChem by several laboratories.
